Measurements published in PMC5237703 (Acta Pharmaceutica Sinica. B, 2016).
Read-outs that look alike come from different tables or passages of the source.

Columns and labels:
[1] = test system: Lung cancer cell line A549; test: MTT cytotoxicity assay, A549; format: cell-based
COX-1 = molecular target: T1, COX-1 (Ovis aries, UniProt P05979); test: COX-1 inhibition, chromogenic TMPD oxidation assay; format: biochemical, Ram
T1 sequence (P05979 25-600): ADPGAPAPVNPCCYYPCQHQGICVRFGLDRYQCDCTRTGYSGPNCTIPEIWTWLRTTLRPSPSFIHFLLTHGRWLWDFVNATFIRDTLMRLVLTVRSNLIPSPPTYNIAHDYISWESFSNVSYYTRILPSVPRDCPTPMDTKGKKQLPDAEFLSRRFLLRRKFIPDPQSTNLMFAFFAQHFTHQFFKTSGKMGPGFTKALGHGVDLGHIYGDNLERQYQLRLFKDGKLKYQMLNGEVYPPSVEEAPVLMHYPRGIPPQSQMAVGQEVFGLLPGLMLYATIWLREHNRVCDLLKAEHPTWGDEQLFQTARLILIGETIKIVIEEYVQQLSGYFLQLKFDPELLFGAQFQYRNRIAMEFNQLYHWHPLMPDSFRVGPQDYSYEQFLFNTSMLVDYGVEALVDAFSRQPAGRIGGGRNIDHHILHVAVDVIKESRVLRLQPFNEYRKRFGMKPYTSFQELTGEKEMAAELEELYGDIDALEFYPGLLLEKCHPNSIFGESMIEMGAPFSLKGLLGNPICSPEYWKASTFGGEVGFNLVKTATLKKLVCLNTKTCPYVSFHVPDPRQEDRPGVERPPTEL

[2] = test system: prostatic cancer cell line DU-145; test: MTT cytotoxicity assay, DU-145; format: cell-based; conditions: read-out: IC50 Prostate DU-145
Summary of the method: (§1)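 Cells grown as adherent monolayers in DMEM with 10% FBS at 37 °C under humidified 5% CO2. Cells were trypsin-harvested and seeded at 5×10^3 per well, then graded concentrations of test compound were added for 72 h. MTT (4 mg/mL solution) was added for 4 h, formazan dissolved in DMSO and A570 read. IC50 derived from percent survival; mean ± SD, 2–3 experiments in triplicate.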

MCF-7 (breast cancer) = test: MTT cytotoxicity assay, MCF-7; format: cell-based, human; conditions: read-out: IC50 Breast MCF-7
Summary of the method: (§2)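 Media: EMEM for MCF-7, McCoy's 5a for SaOS-2, RPMI-1640 for K562, each with NaHCO3, sodium pyruvate, 10% fetal calf serum and 1% penicillin/streptomycin. Culture at 37 °C, humidified 5% CO2. Seeded 5×10^3 cells/well and exposed to graded test compound for 72 h. MTT for 4 h, DMSO solubilisation, A570. IC50 from percent survival; mean ± SD, 2–3 experiments in triplicate.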

[3] = test system: breast carcinoma cell line MDA-MB-468; test: MTT cytotoxicity assay, MDA-MB-468; format: cell-based; conditions: read-out: IC50 Breast MDAMB-468
Summary of the method: as §1

SaOS-2 (osteosarcoma) = test: MTT cytotoxicity assay, SaOS-2; format: cell-based, human; conditions: read-out: IC50 Bone SaoS2
Summary of the method: as §2

[4] = test system: pancreatic cancer cell line PANC-1; test: MTT cytotoxicity assay, PANC-1; format: cell-based; conditions: read-out: IC50 Pancreas PANC-1
Summary of the method: as §1

[5] = test system: breast carcinoma cell line MDA-MB-231; test: MTT cytotoxicity assay, MDA-MB-231; format: cell-based; conditions: read-out: IC50 Breast MDAMB-231
Summary of the method: as §1

Recombinant human COX-2 = molecular target: T2, Recombinant human COX-2 (Homo sapiens, UniProt P35354); test: biochemical; format: biochemical; conditions: for Selectivity ratio COX-2/COX-1: ratio of IC50 COX-2 to IC50 COX-1; for IC50: TMPD oxidation at 603 nm
T2 sequence (P35354 18-604): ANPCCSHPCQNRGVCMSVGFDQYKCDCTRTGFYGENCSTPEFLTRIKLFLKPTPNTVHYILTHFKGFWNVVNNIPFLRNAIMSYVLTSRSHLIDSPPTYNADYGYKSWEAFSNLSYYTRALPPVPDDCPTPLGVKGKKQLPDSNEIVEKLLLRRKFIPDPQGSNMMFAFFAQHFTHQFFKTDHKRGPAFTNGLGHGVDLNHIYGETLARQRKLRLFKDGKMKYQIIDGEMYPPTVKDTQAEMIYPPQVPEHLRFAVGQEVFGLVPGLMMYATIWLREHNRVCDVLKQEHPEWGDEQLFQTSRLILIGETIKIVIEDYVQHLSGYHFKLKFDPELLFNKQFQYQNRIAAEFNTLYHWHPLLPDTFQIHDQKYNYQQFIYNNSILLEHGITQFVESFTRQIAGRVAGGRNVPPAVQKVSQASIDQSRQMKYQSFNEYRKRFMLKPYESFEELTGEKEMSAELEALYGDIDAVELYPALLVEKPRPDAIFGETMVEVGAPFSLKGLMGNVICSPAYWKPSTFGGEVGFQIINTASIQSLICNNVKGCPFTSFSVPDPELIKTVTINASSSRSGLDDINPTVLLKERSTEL

[6] = test system: colon carcinoma cell line HCT-15; test: MTT cytotoxicity assay, HCT-15; format: cell-based; conditions: read-out: IC50 Colon HCT15
Summary of the method: as §1

[7] = test system: human embryonic kidney cells HEK293; test: MTT cytotoxicity assay, HEK293; format: cell-based; conditions: read-out: IC50 Normal HEK293
Summary of the method: as §1

[8] = test system: K562 (myelogenous leukemia); test: MTT cytotoxicity assay, K562; format: cell-based, human; conditions: read-out: IC50 Blood K562
Summary of the method: as §2

mouse fibroblast KB-31 = test: MTT cytotoxicity assay, KB-31; format: cell-based; conditions: KB 3-1, 72 h, read-out: IC50 Mouse fibroblast KB-31
Summary of the method: as §1

[9] = read-out: IC50 COX-1, COX-1 from Ram seminal vesicles, TMPD oxidation at 603 nm
[10] = read-out: IC50 COX-2, recombinant human COX-2
[11] = MTT, 72 h incubation, non-cancerous cell line
[12] = Homo sapiens, A549, read-out: IC50 Lung A549
[13] = IC50 COX-2, recombinant human COX-2

| IC50 (COX-1; [9]) [µM] | Selectivity ratio COX-2/COX-1 (Recombinant human COX-2) | IC50 (COX-1) [µM] | IC50 (Recombinant human COX-2; [13]) [µM] | Molecule | IC50 ([1]; read-out: IC50 Lung A549, MTT) [µM] | IC50 ([2]; MTT, 72 h incubation) [µM] | IC50 (MCF-7 (breast cancer); MTT, 72 h incubation) [µM] | IC50 ([3]; MTT, 72 h incubation) [µM] | IC50 (SaOS-2 (osteosarcoma); MTT, 72 h incubation) [µM] | IC50 [1, 12] [µM] | IC50 (mouse fibroblast KB-31) [µM] | IC50 ([2]; Homo sapiens, DU-145, 72 h) [µM] | IC50 (MCF-7 (breast cancer); Homo sapiens, MCF7, 72 h) [µM] | IC50 ([3]; Homo sapiens, MDA-MB-468, 72 h) [µM] | IC50 (SaOS-2 (osteosarcoma); Homo sapiens, SAOS-2, 72 h) [µM] | IC50 ([4]; Homo sapiens, PANC-1, 72 h) [µM] | IC50 ([5]; Homo sapiens, MDA-MB-231, 72 h) [µM] | IC50 ([6]; Homo sapiens, HCT-15, 72 h) [µM] | IC50 ([7]; Homo sapiens, HEK293, 72 h) [µM] | IC50 ([8]; Homo sapiens, K562, 72 h) [µM] | also measured |
| --- | --- | --- | --- | --- | --- | --- | --- | --- | --- | --- | --- | --- | --- | --- | --- | --- | --- | --- | --- | --- | --- |
| 42.7 ± 2.5 | 0.60 |  |  | 4-(3-(4-Fluorophenyl)-3H-imidazo[4,5-b]pyridin-2-yl)-2-methoxyphenol [Compound 3d] | > 100 | > 100 | 72 | > 100 | 71.5 |  |  |  |  |  |  |  |  |  |  |  | IC50 ([4]; MTT, 72 h incubation): > 100 µM; IC50 ([5]; MTT, 72 h incubation): > 100 µM; IC50 (Recombinant human COX-2; [10]): 25.6 ± 1 µM; IC50 ([6]; MTT, 72 h incubation): > 100 µM; IC50 [7, 11]: > 100 µM; IC50 ([8]; MTT, 72 h incubation): 57 µM |
|  | 1.17 | 19.1 ± 0.3 | 22.4 ± 2.5 | COc1cc(-c2nc3cccnc3n2-c2ccc(Cl)cc2)cc(OC)c1OC [Compound 3g, 3-(4-Chlorophenyl)-2-(3,4,5-trimethoxyphenyl)-3H-imidazo[4,5-b]pyridine] |  |  |  |  |  | > 100 | 64.4 | > 100 | 56 | 69.3 | 55 | 83.5 | > 100 | > 100 | > 100 | 47 |  |
|  | 0.42 | 36 ± 1.4 | 15.1 ± 0.9 | Fc1ccc(-n2c(-c3cccc(C(F)(F)F)c3)nc3cccnc32)cc1 [Compound 3c, 3-(4-Fluorophenyl)-2-(3-(trifluoromethyl)phenyl)-3H-imidazo[4,5-b]pyridine] |  |  |  |  |  | > 100 | > 100 | > 100 | 44 | > 100 | 52.5 | > 100 | > 100 | > 100 | > 100 | 42 |  |
|  | 3.59 | 10 ± 0.01 | 35.9 ± 2 | Oc1cccc(-c2nc3cccnc3n2-c2ccc(F)cc2)c1 [Compound 3a, 3-(3-(4-Fluorophenyl)-3H-imidazo[4,5-b]pyridin-2-yl)phenol] |  |  |  |  |  | > 100 | > 100 | > 100 | 61.5 | > 100 | 64 | > 100 | > 100 | > 100 | > 100 | 49 |  |
| 18.5 | 0.83 |  |  | 5-(3-(3,4-Dimethoxyphenyl)-3H-imidazo[4,5-b]pyridin-2-yl)-2-methoxyphenol [Compound 3h] | > 100 | > 100 | 53 | > 100 | 59 |  |  |  |  |  |  |  |  |  |  |  | IC50 ([4]; MTT, 72 h incubation): 57.7 µM; IC50 ([5]; MTT, 72 h incubation): > 100 µM; IC50 (Recombinant human COX-2; [10]): 15.4 ± 3.1 µM; IC50 ([6]; MTT, 72 h incubation): 66.9 µM; IC50 [7, 11]: 80 µM; IC50 ([8]; MTT, 72 h incubation): 54.5 µM |
|  | 0.42 | 21.8 ± 1.1 | 9.2 ± 0.02 | FC(F)(F)c1cccc(-c2nc3cccnc3n2-c2ccc(Cl)cc2)c1 [Compound 3f, 3-(4-Chlorophenyl)-2-(3-(trifluoromethyl)phenyl)-3H-imidazo[4,5-b]pyridine] |  |  |  |  |  | > 100 | > 100 | > 100 | 49.9 | > 100 | 53.5 | > 100 | > 100 | > 100 | > 100 | 43 | selectivity for COX-2 over COX-1 (Recombinant human COX-2; from IC50 values against COX-2 and COX-1): 2 fold |
| 16.8 ± 0.1 | 16.58 |  |  | 5-(3-(4-Fluorophenyl)-3H-imidazo[4,5-b]pyridin-2-yl)-2-methoxyphenol [Compound 3e] | > 100 | > 100 | 60 | 78.8 | 62.5 |  |  |  |  |  |  |  |  |  |  |  | IC50 ([4]; MTT, 72 h incubation): > 100 µM; IC50 ([5]; MTT, 72 h incubation): > 100 µM; IC50 (Recombinant human COX-2; [10]): 279 ± 7.2 µM; IC50 ([6]; MTT, 72 h incubation): > 100 µM; IC50 [7, 11]: > 100 µM; IC50 ([8]; MTT, 72 h incubation): 53 µM |
|  |  | 15 ± 0.13 |  | COc1cccc(-c2nc3cccnc3n2-c2ccc(F)cc2)c1 [Compound 3b, 3-(4-Fluorophenyl)-2-(3-methoxyphenyl)-3H-imidazo[4,5-b]pyridine] |  |  |  |  |  | > 100 | 75 | > 100 | 69 | 66.5 | 67 | > 100 | > 100 | > 100 | > 100 | 46 |  |
